One compound from ChEMBL document CHEMBL4411315, “Discovery of Novel Dual Histone Deacetylase and Mammalian Target of Rapamycin Target Inhibitors as a Promising Strategy for Cancer Therapy” (J Med Chem, 2019) can be followed below.

For one experiment, the target named is Histone deacetylase 5 (Homo sapiens, UniProt Q9UQL6). In words: Inhibition of recombinant full length N-terminal GST-tagged human HDAC5 expressed in baculovirus expression system using Ac-peptide-AMC as substrate preincubated for 15 mins followed by substrate addition and measured after 1 hr by fluorescence assay.
Experiment [1] concerns MV4-11. Nature of the experiment: Antiproliferative activity against human MV4-11 cells after 72 hrs by MTT assay. The experiment is classed as functional, cell-based. Particulars: MV4-11, 72 h. A general note: Formazan colour is commonly taken as a measure of viable cells.
The subject of experiment [2] is MV4-11. In words: Cell cycle arrest in human MV4-11 cells assessed as accumulation at S phase at 5 nM after 24 hrs by propidium iodide/RNase staining-based FACS analysis (reference value: 36.42%). The experiment is classed as functional. In general terms: A flow cytometer gives signals particle by particle.
The subject of experiment [3] is MM1.S. In words: Cell cycle arrest in human MM1S cells assessed as accumulation at G2/M phase at 2.5 nM after 24 hrs by propidium iodide/RNase staining-based FACS analysis (reference value: 26.29%). It counts as functional.
Experiment [4] has as its system MM1.S. In words: Cell cycle arrest in human MM1S cells assessed as accumulation at G2/M phase at 5 nM after 24 hrs by propidium iodide/RNase staining-based FACS analysis (reference value: 26.29%). It counts as functional.
For experiment [5], the system named is MV4-11. Nature of the experiment: Induction of apoptosis in human MV4-11 cells assessed as viable cells at 10 nM after 48 hrs by Annexin V-FITC/propidium iodide staining-based flow cytometric analysis (reference value: 84.1%). The experiment is classed as functional. Particulars: MV4-11, 48 h, read-out: Activity.
Experiment [6] relates to MV4-11. In words: Induction of apoptosis in human MV4-11 cells assessed as early apoptotic cells at 320 nM after 48 hrs by Annexin V-FITC/propidium iodide staining-based flow cytometric analysis (reference value: 10.7%). It counts as functional.
For experiment [7], the system named is MV4-11. Nature of the experiment: Induction of apoptosis in human MV4-11 cells assessed as viable cells at 320 nM after 48 hrs by Annexin V-FITC/propidium iodide staining-based flow cytometric analysis (reference value: 84.1%). The experiment is classed as functional. As to conditions: MV4-11, 48 h, read-out: Activity.
Experiment [8] concerns MM1.S. Nature of the experiment: Induction of apoptosis in human MM1S cells assessed as viable cells at 10 nM after 48 hrs by Annexin V-FITC/propidium iodide staining-based flow cytometric analysis (reference value: 98.9%). The experiment is classed as functional. Particulars: read-out: Activity.
Experiment [9] deals with MM1.S. Nature of the experiment: Induction of apoptosis in human MM1S cells assessed as early apoptotic cells at 80 nM after 48 hrs by Annexin V-FITC/propidium iodide staining-based flow cytometric analysis (reference value: 0.38%). It counts as functional.
For experiment [10], the system named is MM1.S. Nature of the experiment: Induction of apoptosis in human MM1S cells assessed as early apoptotic cells at 320 nM after 48 hrs by Annexin V-FITC/propidium iodide staining-based flow cytometric analysis (reference value: 0.38%). It counts as functional.
Experiment [11] concerns MM1.S. Nature of the experiment: Induction of apoptosis in human MM1S cells assessed as late apoptotic cells at 320 nM after 48 hrs by Annexin V-FITC/propidium iodide staining-based flow cytometric analysis (reference value: 0.42%). It counts as functional.
Experiment [12] deals with MM1.S. Nature of the experiment: Induction of apoptosis in human MM1S cells assessed as viable cells at 320 nM after 48 hrs by Annexin V-FITC/propidium iodide staining-based flow cytometric analysis (reference value: 98.9%). It counts as functional. Particulars: read-out: Activity.
In experiment [13] the target is Protein deacetylase HDAC6 (Homo sapiens) (UniProt Q9UBN7). Nature of the experiment: Inhibition of HDAC6 in human MV4-11 cells assessed as increase in alpha-tubulin acetylation after 6 hrs by Western blot analysis. The experiment is classed as cell-based. The method in brief:
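MV4-11 cells treated 6 h at 0.01, 0.1 or 1 μM. Whole-cell protein extracted in RIPA buffer and quantified by BCA. 30 μg protein run on SDS-PAGE and transferred to PVDF. Blocked 1 h in 5% milk, primary antibody overnight at 4 °C, HRP secondary 1 h, ECL detection. Acetyl-histone H3 and acetyl-α-tubulin probed, with GAPDH as loading control.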
For orientation: In western blotting, separated proteins are transferred to a membrane and probed.

One may read the IC50 as the concentration that gives 50% inhibition.

Sequence of Histone deacetylase 5 (Q9UQL6 whole entry): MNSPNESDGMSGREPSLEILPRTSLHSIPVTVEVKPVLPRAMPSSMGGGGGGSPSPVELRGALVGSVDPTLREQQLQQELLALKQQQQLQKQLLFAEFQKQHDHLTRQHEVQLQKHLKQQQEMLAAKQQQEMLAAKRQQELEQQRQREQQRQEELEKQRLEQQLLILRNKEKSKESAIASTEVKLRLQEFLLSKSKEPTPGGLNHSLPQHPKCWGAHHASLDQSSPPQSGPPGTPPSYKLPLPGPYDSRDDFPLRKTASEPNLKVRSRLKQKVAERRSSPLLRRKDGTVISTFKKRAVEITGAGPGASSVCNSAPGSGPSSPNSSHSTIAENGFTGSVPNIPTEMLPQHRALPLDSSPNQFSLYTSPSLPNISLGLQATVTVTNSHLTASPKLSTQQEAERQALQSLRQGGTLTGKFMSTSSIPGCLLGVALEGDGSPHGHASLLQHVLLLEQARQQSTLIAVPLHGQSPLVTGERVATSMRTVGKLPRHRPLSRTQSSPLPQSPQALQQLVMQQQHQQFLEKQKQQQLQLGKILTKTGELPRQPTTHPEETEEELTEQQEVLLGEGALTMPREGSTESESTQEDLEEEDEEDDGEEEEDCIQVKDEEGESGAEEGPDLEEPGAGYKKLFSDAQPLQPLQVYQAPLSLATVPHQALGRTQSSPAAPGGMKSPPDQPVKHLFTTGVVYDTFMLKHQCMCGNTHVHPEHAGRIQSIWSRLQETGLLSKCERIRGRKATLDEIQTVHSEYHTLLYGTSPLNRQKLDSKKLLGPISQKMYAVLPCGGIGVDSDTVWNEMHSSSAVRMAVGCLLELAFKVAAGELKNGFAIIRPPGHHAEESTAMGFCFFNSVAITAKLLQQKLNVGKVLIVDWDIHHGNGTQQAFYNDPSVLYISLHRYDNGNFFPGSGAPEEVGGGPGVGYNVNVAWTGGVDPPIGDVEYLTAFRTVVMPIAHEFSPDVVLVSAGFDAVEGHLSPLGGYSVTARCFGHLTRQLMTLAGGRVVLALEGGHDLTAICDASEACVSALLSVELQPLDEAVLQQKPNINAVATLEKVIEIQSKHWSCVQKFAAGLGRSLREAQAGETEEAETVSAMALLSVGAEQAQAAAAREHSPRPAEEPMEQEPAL
Sequence of Protein deacetylase HDAC6 (Homo sapiens) (Q9UBN7 whole entry): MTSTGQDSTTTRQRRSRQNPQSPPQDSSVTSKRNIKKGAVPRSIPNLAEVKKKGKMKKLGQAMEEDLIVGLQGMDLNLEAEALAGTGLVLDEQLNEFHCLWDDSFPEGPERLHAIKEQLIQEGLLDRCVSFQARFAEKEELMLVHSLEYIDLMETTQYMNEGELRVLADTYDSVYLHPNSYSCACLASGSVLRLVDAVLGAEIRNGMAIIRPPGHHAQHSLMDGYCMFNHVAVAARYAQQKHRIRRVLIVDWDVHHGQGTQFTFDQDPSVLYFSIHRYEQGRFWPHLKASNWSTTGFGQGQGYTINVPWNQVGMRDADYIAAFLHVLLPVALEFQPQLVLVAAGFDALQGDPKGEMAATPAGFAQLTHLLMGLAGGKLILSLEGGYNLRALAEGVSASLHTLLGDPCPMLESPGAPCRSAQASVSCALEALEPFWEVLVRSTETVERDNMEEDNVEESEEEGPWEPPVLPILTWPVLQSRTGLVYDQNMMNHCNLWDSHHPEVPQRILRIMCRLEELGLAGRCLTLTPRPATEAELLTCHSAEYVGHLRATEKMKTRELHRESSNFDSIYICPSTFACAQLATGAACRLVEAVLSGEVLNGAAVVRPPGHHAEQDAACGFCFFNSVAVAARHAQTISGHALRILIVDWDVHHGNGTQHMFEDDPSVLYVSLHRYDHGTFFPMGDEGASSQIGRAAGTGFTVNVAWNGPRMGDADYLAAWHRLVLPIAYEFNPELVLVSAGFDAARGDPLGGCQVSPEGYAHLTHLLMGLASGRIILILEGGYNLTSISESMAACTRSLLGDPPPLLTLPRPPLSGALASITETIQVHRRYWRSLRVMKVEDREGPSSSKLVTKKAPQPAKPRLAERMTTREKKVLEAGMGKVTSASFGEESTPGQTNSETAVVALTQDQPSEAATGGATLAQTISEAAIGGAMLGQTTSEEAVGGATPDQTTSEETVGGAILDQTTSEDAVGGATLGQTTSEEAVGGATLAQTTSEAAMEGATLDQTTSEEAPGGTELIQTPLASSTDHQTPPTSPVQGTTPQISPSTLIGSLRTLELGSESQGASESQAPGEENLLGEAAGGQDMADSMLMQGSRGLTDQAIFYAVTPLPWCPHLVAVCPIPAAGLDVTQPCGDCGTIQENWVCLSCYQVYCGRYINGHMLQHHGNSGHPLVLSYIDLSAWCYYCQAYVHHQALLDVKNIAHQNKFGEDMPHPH

As for `C[C@@H]1CN(C(=O)Nc2ccc(-c3nc(N4CCOCC4)c4cnn(CCCCCCC(=O)NO)c4n3)cc2)CCO1`, the IC50 on Histone deacetylase 5 is over 1000 nM; in the experiment on MV4-11 [1], 4.05 nM. Also, the Activity was found to be 21.32% with MV4-11 [2]; 25.8% in the experiment on MM1.S [3]; 24.4% in the experiment on MM1.S [4]; 27.5% in the experiment on MV4-11 [6]; 7.95% in the experiment on MM1.S [9]; 32.2% with MM1.S [10]. Moreover, the Activity with MM1.S [11] was 62%. The viability at 0.01 µM was 75.2% with MV4-11 [5] and 95.1% with MM1.S [8]. In addition, the figures for the viability at 0.32 µM in the experiment with MV4-11 [7] and in the experiment with MM1.S [12] were 2.57% and 3.68%, respectively. In addition, in experiment [13], the inhibition result was “Dose-dependent effect”.
